Compound activity as filed in PubChem.
N-glyco inh: increase of ERlucT glycosylation luciferase signal, primary screen, N-linked glycosylation inhibitor project, D54 ERlucT cells, luminescence, set 2 | hit rate 0.23% among 360,000 | D54 ERlucT glycosylation luciferase reporter, 24 h; percent of 100 nM tunicamycin response | AID 588692, 2011 | reporter increase, % at 12.5 µM;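 active means mean luciferase reporter signal, scaled so untreated is 0 and the glycosylation-blocking control 100, at or above a set limit in every replicate; inconclusive means mean reaches the limit but not every replicate does; inactive means mean below the limit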;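 further: luciferase carries N-glycosylation sites so blocking glycosylation raises the light; 0% = median of neutral control wells and 100% = median of 100 nM tunicamycin wells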
AF4-AF9 inh: inhibitors of AF4 peptide binding to AF9, primary screen, biochemical, AlphaScreen, biotin-AF4 peptide, FLAG-AF9, single point. inhibition, % at 10 µM. hit rate 0.47% among 350,000. Protein AF-9 (Homo sapiens), P42568. AID 651704, 2012;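 active means every replicate reaching a set inhibition limit, whatever the replicate mean, cut at about 25% in these data; inconclusive means mean inhibition reaches that limit but some replicates miss it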;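 further: 0% = plate neutral control median and 100% = total signal loss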
FN deposition inh: inhibitors of fibronectin matrix deposition, primary screen, AH1F cells, Alexa488-fibronectin fluorescence, plate reader | AH1F fibroblasts, overnight | hit rate 0.086% among 350,000 | inhibition, % at 12.6 µM;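 active means mean inhibition across replicates of 30% or more, regardless of how many single replicates reach that level; inconclusive means mean under 30% yet at least half of replicates reach 30%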;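 further: positive control wells lacked labelled fibronectin entirely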
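Schedule: 1 h cell adhesion before compound, then overnight fibronectin incubation; test system: AH1F fibroblast monolayer depositing Alexa488-labelled fibronectin into matrix; quantity: 10000 AH1F cells per well; probe or stimulus: fluorescent fibronectin at 24 nM final; signal: fluorescence, ex 485 nm, em 525 nm; evaluation: percent inhibition as loss of matrix-bound fibronectin fluorescence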
RAD52 anneal inh: RAD52 DNA annealing inhibitors, primary screen, biochemical, FRET, single point, set 2; DNA repair protein RAD52 homolog (Homo sapiens), P43351; recombinant RAD52 DNA annealing, FRET fluorescence; inhibition, % at 18.7 µM; hit rate 0.46% among 360,000;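 active means every replicate showing at least 50% inhibition; inconclusive means mean inhibition at least 50% but not in every replicate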
RAD54 branch: inhibitors of human RAD54 branch migration, primary screen, biochemical, fluorescence, single point; inhibition, % at 10.4 µM; AID 602329, 2012; RAD54 Holliday junction branch migration, FAM/BHQ fluorescence; hit rate 0.14% among 360,000;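 active means mean normalized replicate activity at least 40 and at least half of replicates scoring 40 or more; inconclusive means only one of the two criteria met; inactive means mean below 40 and under half of replicates reaching 40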;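 further: 0% = median of neutral control wells and 100% = median of positive control wells; inhibitors cause a drop in the FAM fluorescence signal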
AlphaScreen intf: AlphaScreen signal interference counter-screen, dose response, artefact control, biochemical, cherry-picked samples, luminescence | shares compounds with AF4-AF9 inh | AC50, µM (titrated, usually from 12 µM), for the others: top-dose activity change, negative = inhibition | hit rate 45% among 530 | AID 720494, 2013; cut-off not given, nearly all actives have AC50 up to about 14 µM
DNA binder FP: DNA-binding compounds via dye displacement, dose response, artefact control for RAD52 inhibitor project, biochemical, fluorescence polarization, cherry-pick | shares compounds with RAD52 anneal inh | Salmon sperm DNA/acridine orange FP displacement | AC50, µM | hit rate 8% among 1,000;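 active means fitted half-maximal concentration for signal loss at or below twice the highest dose tested, in every separate run, actives reach about 64 µM in these data; inconclusive means runs disagree, or flat partial signal loss, or poor fit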
The depositor's hits bear a star; i = inactive; ? = inconclusive; . = no result shown; ! = not active in a repeat. Sampled rows, rich in hits. Any-hit rate of the full collection: about 0.92%.

SMILES	N-glyco inh	AF4-AF9 inh	FN deposition inh	RAD52 anneal inh	RAD54 branch	DNA binder FP	others
COCC(=O)N1C[C@@H](C)[C@@H](OC)CN(C)C(=O)c2ccc(NC(=O)c3ccc(OC)cc3)cc2OC[C@@H]1C	.	-4	9	2	3	.
CCN1[C@@H]2Cn3c(ccc(-c4cccnc4)c3=O)[C@H]1[C@@H](C(=O)NCc1ccccc1)[C@@H]2CO	.	0	.	7	17	.
C[n+]1c(-c2ccc(C=NNC(=O)c3ccc(C(=O)NN=Cc4ccc(-c5cn6ccccc6[n+]5C)cc4)cc3)cc2)cn2ccccc21	2	78*	-16	94*	.	26µM*	AlphaScreen intf=-18%
O=C(NCCNC(=O)c1ccccc1)c1ccccc1	0	9	10	53*	19	i
COc1cc(NS(=O)(=O)c2ccc(C)cc2)c2ncccc2c1	-16	.	.	.	.	.
C[C@@H]1CN([C@H](C)CO)C(=O)c2cccc(NC(=O)c3ccncc3)c2O[C@@H]1CN(C)Cc1ccc(C(=O)Nc2ccccc2N)cc1	.	5	.	-8	-4	.
C#CCOCCOCCOCCNc1nc(N2CCN(C(=O)[C@H](CCCCN)n3cc([C@@H](N)CC(N)=O)nn3)CC2)nc(N2CCN(C(=O)[C@H](CCCCN)n3cc([C@@H](N)CC(N)=O)nn3)CC2)n1	3	37*	-3	61*	-21	.	AlphaScreen intf=3%
C#CCNC(=O)C1=C[C@@H](C(C)(C)C)[C@H](CCCO)[C@@H](OCC)O1	.	0	.	-5	.	.
O=C(Nc1ccc(F)cc1F)C1CCN(c2ncnc3c2sc2cccc(F)c23)CC1	3	-9	-15	-3	-19	.
C=CCn1c(-c2ccc(OC)cc2)csc1=Nc1c(C)n(C)n(-c2ccccc2)c1=O	-1	.	.	.	9	.
O=C(C[C@H]1C[C@H]2c3cc(NC(=O)C4CCOCC4)ccc3O[C@H]2[C@@H](CO)O1)NCc1ccc(Oc2ccccc2)cc1	.	-5	.	15	-7	.
COCCNC(=O)C[C@H]1CC[C@@H]2[C@H](COc3ccc(NC(=O)C4CCCC4)cc3C(=O)N2C)O1	.	-1	-4	3	5	.
O=C1N[C@@H](Cc2ccccc2)COCc2cn(nn2)CC[C@H]1Cc1ccc(Cl)cc1	.	.	7	.	.	.
CCN1CCCC(OC(=O)c2cc(-c3ccc(C)cc3)nc3ccccc23)C1 (centres undefined)	-7	15	-6	57*	.	i
COc1cc2nc(N(CCN(C)C)C(=O)c3ccc4ccccc4c3)sc2cc1OC	-2	.	.	.	12	.
COc1cccc(CNc2ccc3[nH]c(=O)[nH]c3c2)c1OCc1ccccc1F	-1	41*	5	-11	9	.	AlphaScreen intf=-20%
CCCN(C)C[C@H]1Oc2ncc(C#CC3CC3)cc2C(=O)N([C@@H](C)CO)C[C@@H]1C	.	.	-1	.	.	.
C[C@H](CO)N1C[C@H](C)[C@H](CN(C)S(=O)(=O)c2ccc(Cl)cc2)Oc2ccc(NC(=O)c3ccncc3)cc2C1=O	.	-2	-29	-7	4	.
CCN1C(=O)/C(=C\C(=O)c2cccs2)c2cc(Br)ccc21	6	37*	-3	-2	.	.	AlphaScreen intf=0%
Cc1ccc2c(c1)C1CN(C)CCC1N2Sc1ccccc1[N+](=O)[O-] (centres undefined)	-1	35*	-8	31	.	.	AlphaScreen intf=9.3µM*
COc1ccccc1C(CCNCc1ccc(N(C)C)cc1)c1ccc(OC(C)C)cc1 (centres undefined)	-12	74*	-2	-17	-15	.	AlphaScreen intf=2.9µM*
CN1CCN(c2cc3c(c4c2[nH]c2ccccc24)C(=O)CC(C)(C)C3)CC1	2	12	7	67*	22	i
C[C@H](CO)N1C[C@H](C)[C@@H](CN(C)C(=O)NC2CCCCC2)OCCCC[C@H](C)Oc2ccc(NC(=O)Nc3ccc4c(c3)OCO4)cc2C1=O	.	2	-8	-4	2	.
CCCCN(CC)CCNC(=O)c1cc2c(=O)[nH]c3ccccc3c2s1	1	3	-3	-11	47	.
Cc1ccc2oc(=O)c3cc(C(=O)NCCCN4CC(C)CC(C)C4)sc3c2c1 (centres undefined)	0	5	-13	39	10	.
SMILES	N-glyco inh	AF4-AF9 inh	FN deposition inh	RAD52 anneal inh	RAD54 branch	DNA binder FP	others
CCOc1ccc(NCc2cccn2-c2nnc(N3CCC(C(=O)NCCCN4CCCCC4C)CC3)s2)cc1 (centres undefined)	-1	47*	17	80*	13	i	AlphaScreen intf=14µM*
COc1cc(N(C)C)ccc1C=c1c2ccccc2n2c1cc(-c1ccccc1)[n+]2C	9	84*	5	45	.	.	AlphaScreen intf=2.1µM*
CN1CCN(CCCNC(=O)c2ccc(/C=C3\Oc4ccccc4N(Cc4ccccc4F)C3=O)cc2)CC1	-4	3	5	96*	31	i
C#CCOCCOCCOCCNc1nc(N2CCN(C(=O)[C@H](CCCN=C(N)N)n3cc(C(N)[C@@H](C)CC)nn3)CC2)nc(N2CCN(C(=O)[C@H](CCCCN)n3cc([C@@H](N)[C@H](C)CC)nn3)CC2)n1 (some centres undefined)	0	46*	3	63*	4	i	AlphaScreen intf=-10%
CN1CCN(C(c2ccc(C(F)(F)F)cc2)c2ccc3cccnc3c2O)CC1 (centres undefined)	.	85*	-13	13	.	.	AlphaScreen intf=2.4µM*
N=c1c2c(ncn1CCCO)Oc1c(ccc3ccccc13)C2c1ccccc1 (centres undefined)	9	.	10	16	.	.
O=C(C[C@@H]1CC[C@H](NC(=O)c2ccccc2)[C@H](CO)O1)Nc1ccc(-c2ccccc2)cc1	.	3	-4	14	-10	.
COC(=O)C1=C(C)NC(C)=C(C(=O)OCC(C)C)C1c1ccccc1[N+](=O)[O-] (centres undefined)	-3	38*	13	-17	4	.	AlphaScreen intf=11µM*
CCC(=O)N(C)C[C@H]1Oc2cc(C#CC3(O)CCCC3)ccc2S(=O)(=O)N([C@H](C)CO)C[C@H]1C	.	-1	.	-1	6	.
